The values that follow come from ChEMBL document CHEMBL5055621, “Synthesis and Characterization of the Novel Rodent-Active and CNS-Penetrant P2X7 Receptor Antagonist Lu AF27139” (J Med Chem, 2021).

A short description of data set [1]: Metabolic stability in human hepatocytes assessed as intrinsic clearance at 1 uM measured after 2 hrs. Format: ADME, cell-based, Hepatocyte. The conditions noted are these: read-out: CLH (converted).
Data set [2] deals with T1, Cytochrome P450 1A2 (Homo sapiens, UniProt P05177).
T1 sequence (P05177 whole entry): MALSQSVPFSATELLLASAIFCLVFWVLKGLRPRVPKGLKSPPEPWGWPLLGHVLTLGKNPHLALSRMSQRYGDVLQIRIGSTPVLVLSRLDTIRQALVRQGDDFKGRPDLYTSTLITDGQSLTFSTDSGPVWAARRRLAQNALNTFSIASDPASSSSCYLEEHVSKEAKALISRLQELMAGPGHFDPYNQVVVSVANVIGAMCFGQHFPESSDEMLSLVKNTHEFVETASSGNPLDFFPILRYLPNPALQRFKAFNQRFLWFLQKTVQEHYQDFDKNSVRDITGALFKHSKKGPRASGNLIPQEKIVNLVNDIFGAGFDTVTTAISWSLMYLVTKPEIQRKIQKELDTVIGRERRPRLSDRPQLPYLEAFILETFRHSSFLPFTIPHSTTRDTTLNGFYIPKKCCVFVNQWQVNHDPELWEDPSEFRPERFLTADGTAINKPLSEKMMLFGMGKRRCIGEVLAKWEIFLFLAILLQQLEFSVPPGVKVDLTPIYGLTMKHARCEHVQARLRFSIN
The data set is described as follows: Time dependent inhibition of CYP1A2 (unknown origin) upto 25 uM. The format is ADME.

For data set [3], the target named is Cytochrome P450 2C9 (Homo sapiens, UniProt P11712). The data set is described as follows: Time dependent inhibition of CYP2C9 (unknown origin) upto 25 uM. Format: ADME.
Sequence of Cytochrome P450 2C9 (P11712 whole entry): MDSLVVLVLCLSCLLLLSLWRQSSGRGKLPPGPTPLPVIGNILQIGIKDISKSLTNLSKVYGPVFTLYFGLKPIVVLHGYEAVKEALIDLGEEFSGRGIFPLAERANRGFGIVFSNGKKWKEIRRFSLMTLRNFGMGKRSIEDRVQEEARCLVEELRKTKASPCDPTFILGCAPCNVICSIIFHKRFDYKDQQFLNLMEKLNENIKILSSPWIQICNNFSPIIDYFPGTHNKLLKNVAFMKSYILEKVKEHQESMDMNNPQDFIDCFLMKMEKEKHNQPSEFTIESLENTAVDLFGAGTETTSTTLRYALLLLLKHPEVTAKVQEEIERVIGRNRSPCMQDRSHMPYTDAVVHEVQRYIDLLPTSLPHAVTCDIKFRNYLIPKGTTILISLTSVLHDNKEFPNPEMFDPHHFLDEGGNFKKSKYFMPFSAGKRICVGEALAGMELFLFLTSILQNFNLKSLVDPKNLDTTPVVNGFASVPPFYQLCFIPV
The target of data set [4] is T2, Cytochrome P450 2B6 (Homo sapiens, UniProt P20813).
T2 sequence (P20813 whole entry): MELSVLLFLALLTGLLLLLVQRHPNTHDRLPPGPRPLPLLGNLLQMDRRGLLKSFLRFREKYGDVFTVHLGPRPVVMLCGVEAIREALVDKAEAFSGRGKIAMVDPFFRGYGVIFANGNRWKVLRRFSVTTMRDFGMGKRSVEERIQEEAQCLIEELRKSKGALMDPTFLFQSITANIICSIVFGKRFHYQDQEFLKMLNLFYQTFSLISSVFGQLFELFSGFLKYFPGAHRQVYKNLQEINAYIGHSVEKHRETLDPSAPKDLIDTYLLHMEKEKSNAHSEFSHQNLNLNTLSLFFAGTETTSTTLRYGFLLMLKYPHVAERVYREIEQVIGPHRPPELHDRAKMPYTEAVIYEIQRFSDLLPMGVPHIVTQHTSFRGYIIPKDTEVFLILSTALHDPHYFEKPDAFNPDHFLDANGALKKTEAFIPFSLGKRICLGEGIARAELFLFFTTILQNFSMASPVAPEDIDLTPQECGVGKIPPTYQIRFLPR
The data set is described as follows: Time dependent inhibition of CYP2B6 (unknown origin) upto 25 uM. The format is ADME.

Data set [5] concerns the target T3, Cytochrome P450 2C8 (Homo sapiens, UniProt P10632).
T3 sequence (P10632 whole entry): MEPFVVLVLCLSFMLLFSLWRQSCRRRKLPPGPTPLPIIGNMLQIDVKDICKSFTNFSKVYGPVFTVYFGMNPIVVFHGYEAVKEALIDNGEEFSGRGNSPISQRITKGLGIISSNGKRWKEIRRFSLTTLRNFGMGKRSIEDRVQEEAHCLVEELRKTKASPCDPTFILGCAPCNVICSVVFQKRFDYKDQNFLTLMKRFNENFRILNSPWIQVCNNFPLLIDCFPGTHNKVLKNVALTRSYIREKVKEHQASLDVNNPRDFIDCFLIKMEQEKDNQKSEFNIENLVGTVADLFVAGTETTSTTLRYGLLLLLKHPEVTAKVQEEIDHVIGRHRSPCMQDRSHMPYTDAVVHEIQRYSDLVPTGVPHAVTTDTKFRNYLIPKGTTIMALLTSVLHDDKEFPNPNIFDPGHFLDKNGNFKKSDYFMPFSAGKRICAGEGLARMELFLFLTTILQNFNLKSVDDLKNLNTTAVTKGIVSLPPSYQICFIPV
The data set is described as follows: Inhibition of CYP2C8 (unknown origin) upto 25 uM. Format: ADME.

The nature of data set [6]: Volume of distribution at steady state in rat at 1 mg/kg, iv and 2 mg/kg, po. Format: ADME, organism-based. The conditions noted are these: in vivo. An outline of the steps: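 Plasma concentration–time profiles were obtained in rats after an iv dose of 1 mg/kg and a po dose of 2 mg/kg. Parameters were estimated by noncompartmental analysis. In vivo work used male Sprague–Dawley rats of 150−200 g unless noted otherwise.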

Data set [7] in a line: Half life in rat at 1 mg/kg, iv and 2 mg/kg, po. The format is ADME, organism-based. The conditions noted are these: in vivo. An outline of the steps:
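Rats received 1 mg/kg iv or 2 mg/kg po. The plasma concentration–time profile was analysed by a noncompartmental model to give half-life, Cmax, Tmax and absolute oral bioavailability.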

Data set [8] is described as follows: Free plasma concentration in rat at 30 mg/kg, po after 1 hr by ex vivo equilibrium dialysis. Format: ADME, organism-based. An outline of the steps: (§1)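 Male Sprague–Dawley rats were dosed orally at 1–100 mg/kg, and total plasma concentration was measured at 1 and 2 h. This was multiplied by fraction unbound from ex vivo equilibrium dialysis; mean ± SEM, n = 3 animals.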

Data set [9] can be described thus: Free plasma concentration in rat at 10 mg/kg, po after 2 hrs by ex vivo equilibrium dialysis. Format: ADME, organism-based. An outline of the steps: as §1
(In general: In equilibrium dialysis free small molecules cross a membrane that holds back macromolecules.)

The nature of data set [10]: Free plasma concentration in rat at 100 mg/kg, po after 2 hrs by ex vivo equilibrium dialysis. The format is ADME, organism-based. An outline of the steps:
as §1

Data set [11] is described as follows: AUC (0 to 8 hr) in male rat at 3 mg/kg, po after 7 days. Format: ADME, organism-based. Further details: dose 3 mg/kg, time 7 day, route po; call rule not given here. As to conditions: in vivo. An outline of the steps:
(§2)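 Oral dosing in male Sprague-Dawley rats (150−200 g, 7-day acclimation, standard housing) in a 7-day exploratory toxicology study.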

A short description of data set [12]: AUC (0 to 8 hr) in male rat at 150 mg/kg, po after 7 days. Format: ADME, organism-based. Further details: time 7 day, dose 150 mg/kg, route po. The conditions noted are these: in vivo. An outline of the steps: as §2
Data set [13] is described as follows: in vitro. The conditions noted are these: human, liver microsomes. On the technique in general: Liver microsomes are a subcellular fraction often used to study metabolism.
A short description of data set [14]: AUC (0 to 8 hrs) in female mouse at 100 mg/kg, po after 14 days. The conditions noted are these: in vivo.
The nature of data set [15]: Tmax in female mouse at 100 mg/kg, po administered as single dose. The conditions noted are these: in vivo.

Structures are written as SMILES.

Turning to `O=C(NC[C@H](c1ccc(Cl)cc1)N1CCOCC1)c1sc(-c2ncccn2)nc1C(F)(F)F`, in data set [1], the CLint scaled at 1 µM was 14.2 mL/min/kg. For the same molecule, the TDI result in data set [2], in [3] and in data set [4] was “Not Active” each time. Besides, the “inhibition (INH)” value in data set [5] is reported as “Not Active”. In addition, the Vdss in [6] worked out at 0.95 L/kg. In data set [7], the half-life is 2.7 h. Besides, the “Cp(f)” value in data set [8] came out at 414 nM; in data set [9], 164 nM; in data set [10], 497 nM. The values for the exposure (AUC) at 168 h in data set [11] and in data set [12] were 7.16 µM·h and 210 µM·h, respectively. This molecule also showed a CLint scaled at 1 h, 1 µM in data set [13] of 43.3 mL/min/kg. For the same molecule, the AUC at 336 h in [14] came to 131 µM·h. In [15], the time of peak concentration (Tmax) is 1 h.

A word on the half-life: it is the time in which the quantity being followed falls by half. The AUC is concentration integrated over time. High values mean high exposure, low ones low exposure. As a reminder, the Tmax is the time from dosing to the highest level.
